PP5 primary: PP5 phosphatase inhibitors, primary screen, biochemical, fluorescence; purified PP5c, OMFP substrate fluorescence; AID 1987, 2009; 320,000 compounds, 0.18% hits; inhibition, % at 6.7 µM; Serine/threonine-protein phosphatase 5 (Homo sapiens), P53041;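 active = inhibition above the campaign's mean inhibition across all tested compounds plus 3 SD, cut at about 9.5% in these data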
NadD block: inhibitors of S. aureus NadD, primary screen, biochemical, colorimetric, uHTS. Nicotinate-nucleotide adenylyltransferase NadD (Staphylococcus aureus N315). purified NadD enzyme, colorimetric absorbance read-out. inhibition, % at 20 µM. 360,000 compounds, 0.78% hits. AID 602399, 2012; in the data active = inhibition above about 26%
Myeloid diff MLP: induction of myeloid progenitor differentiation, primary screen, cell-based, flow cytometry, MLPCN library; ER-HoxA9 myeloid progenitors, lysozyme-GFP differentiation; calls only at 10 µM; 360,000 compounds, 1% hits;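 active = normalized GFP-positive differentiation at or above the plate's own cutoff, the solvent-only control mean plus 3 SD; inconclusive = no clear call, values can overlap the other calls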;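 note: cells exposed to compound for four days before flow analysis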
core dimer inh: inhibitors of HCV core protein dimerization, primary screen, biochemical, TR-FRET, high-throughput. inhibition, % at 5 µM. 300,000 compounds, 0.33% hits. AID 1899, 2009. TR-FRET GST/Flag-core106 dimerization, 1536-well;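 active = inhibition above the mean of all tested compounds plus 3 SD, set per screening campaign, cut at about 45% in these data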
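Assay system: Tagged HCV core106 pair (GST and Flag) | Buffer or medium: KF-containing HEPES buffer, pH 7.45, DTT, CHAPS, BSA | Also added: Eu donor and XL665 acceptor anti-tag antibodies | Dosing: One concentration, 5 µM, in 0.5% DMSO | Timing: 4 h at 22.5 °C | Technique: TR-FRET 671 and 617 nm emission | Repeats: Singlicate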
PP1 inh: PP1-alpha phosphatase inhibitors, primary screen, counter-screen for PP5 inhibitor project, biochemical, fluorescence, OMFP substrate, single point; Serine/threonine-protein phosphatase PP1-alpha catalytic subunit (Homo sapiens), P62136; purified PP1alpha; inhibition, % at 6.7 µM; 320,000 compounds, 0.9% hits;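 active = inhibition above the mean inhibition of all tested compounds plus 3 SD, computed separately for each screening campaign, cut at about 15% in these data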
Target sequence (P62136 whole entry, looked up): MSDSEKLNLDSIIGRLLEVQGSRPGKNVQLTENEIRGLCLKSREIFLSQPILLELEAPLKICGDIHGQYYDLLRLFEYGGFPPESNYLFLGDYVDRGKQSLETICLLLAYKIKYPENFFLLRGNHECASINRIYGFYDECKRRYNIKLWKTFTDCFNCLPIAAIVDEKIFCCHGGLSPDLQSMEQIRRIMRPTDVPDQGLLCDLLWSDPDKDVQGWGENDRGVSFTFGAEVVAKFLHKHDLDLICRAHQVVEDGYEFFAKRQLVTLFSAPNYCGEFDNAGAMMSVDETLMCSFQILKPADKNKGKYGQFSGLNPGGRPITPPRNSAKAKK
CTSL1 counter: Fasciola hepatica cathepsin L1 inhibitors, primary screen, counter-screen for PFM18AAP inhibitor project, biochemical, QFRET, fluorogenic peptide substrate; recombinant F. hepatica cathepsin L1, Z-Leu-Arg-MCA fluorescence; inhibition, % at 5.96 µM; 300,000 compounds, 0.49% hits; AID 1906, 2009;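 active = inhibition above the mean of all tested compounds plus 3 SD, set per screening campaign, cut at about 17% in these data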
A number is an active result; . = inactive; ? = inconclusive; / = no result shown; + = active, no number. Hits are enriched below; roughly 3.1% of the tested compounds scored in any of these assays.

SMILES | PP5 primary | NadD block | Myeloid diff MLP | core dimer inh | PP1 inh | CTSL1 counter
COc1cc(C(=O)Nc2ccc(C)cn2)c([N+](=O)[O-])cc1OC | . | . | . | . | . | .
O=C(CCC(=O)c1cccs1)NCC(=O)Nc1ccc(F)c(F)c1F | . | . | . | . | . | .
O=C(CSc1nc2ncc(Cl)cc2[nH]1)c1c[nH]c2ccccc12 | . | . | + | . | . | .
Cc1cc2ccccn2c1C(=O)c1ccc(Cl)cc1 | . | . | . | . | . | .
CCC(NC(=O)CCc1nnc(-c2cc(C)on2)o1)C12CC3CC(CC(C3)C1)C2 (stereo not given) | . | . | . | . | . | .
COCCCn1c(SCC(=O)Nc2ccc(NC(C)=O)cc2)nc2sc3c(c2c1=O)CCC3 | . | . | . | . | . | .
C[C@H]1CN([C@@H](C)CO)C(=O)CCCn2nncc2CO[C@@H]1CN(C)C(=O)c1ccncc1 | / | . | . | / | / | /
COc1ccc(CCC(=O)NC(C)C)cc1 | . | . | + | . | . | .
O=C(NC1CCCN(Cc2ccc(Cl)cc2)C1)c1c(F)ccc(F)c1F (stereo not given) | . | . | . | . | . | 64.1
Cc1c(-c2ccc(OCc3ccccc3)cc2)nc2ccccc2c1C(=O)O | . | . | + | . | . | .
Cc1ccccc1NCc1ccc(O)c2ncccc12 | . | . | . | . | . | .
COc1ccc(CCNC(=O)CN(c2ccc(OC)c(OC)c2)S(=O)(=O)c2ccc(C)cc2)cc1 | . | . | + | . | . | .
Cc1cc(C)c(C#N)c(Sc2nc(C)c([N+](=O)[O-])c(C)c2C#N)n1 | / | . | + | / | / | /
O=c1[nH]cc(S(=O)(=O)N2CCN(c3cccc(Cl)c3)CC2)c(=O)[nH]1 | . | . | . | . | . | .
Cc1ccc(NC(=O)n2ncc3c(C)cccc32)cc1F | . | . | . | . | . | .
CC(C)/C=C1\CC/C(=C\c2ccc(N(C)C)cc2)C1=O | . | . | + | . | . | .
O=S(=O)(N/N=C1/CC(c2ccccc2)Oc2ccccc21)c1ccccc1 (stereo not given) | / | . | + | / | / | /
O=C(Nc1nccs1)c1cc(-c2ccncc2)nc2ccccc12 | . | . | . | 56.4 | . | .
COc1cc([N+](=O)[O-])ccc1-c1ccc(/C=N/NC(N)=O)o1 | . | . | + | . | . | .
O=C(CCN1CCCCC1)N1CCc2c([nH]c3ccccc23)C1c1cccnc1 (stereo not given) | / | . | / | / | / | /
COc1ccc(/C=C(/CC(=O)Nc2ccccc2)c2nc3ccccc3s2)cc1 | . | . | . | 58 | . | .
COCC#Cc1cnc2c(c1)C(=O)N([C@H](C)CO)C[C@H](C)[C@@H](CN(C)S(=O)(=O)c1ccccc1)O2 | / | . | . | / | / | /
O=S1(=O)CC(N2CCCC2)CN1Cc1cn(Cc2cccc(Cl)c2)nn1 (stereo not given) | / | . | . | / | / | /
COc1ccc(NC(=O)CCS(=O)(=O)c2ccc(Cl)cc2)cc1 | . | . | + | . | . | .
CC1=N/C(=C\c2ccc(OC(C)C)cc2)C(=O)N1c1ccc(C(=O)O)cc1 | . | . | + | . | . | .
SMILES | PP5 primary | NadD block | Myeloid diff MLP | core dimer inh | PP1 inh | CTSL1 counter
CCOc1ccc2c(c1)/C(=C(\C(Cl)=C(Cl)Cl)[N+](=O)[O-])N2 | . | . | + | . | . | .
CCOc1cc(/C=C(\C#N)C(=O)Nc2cccc(C(=O)O)c2)cc(Br)c1OC(=O)c1ccc(OC)cc1 | . | . | . | . | 17.4 | .
O=C(Nc1ccc2c(c1)OCO2)c1cccc2c1C(=O)N(Cc1cccnc1)C2 | . | . | . | 54 | . | .
O=C(NC1CCCCC1)C(c1ccncc1)N(C(=O)c1ccco1)c1ccc(F)cc1 (stereo not given) | . | . | . | . | . | .
CCOC(=O)c1ccccc1Nc1cn(C(C)=O)c2ccccc12 | . | . | + | . | . | .
Cc1nnc(SCC(=O)Nc2nccs2)n1N | . | . | . | . | . | .
COCCN1CC(=O)N2C(c3cccc(OC)c3)c3[nH]c4ccccc4c3C[C@H]2C1=O (stereo not given in full) | . | . | . | . | . | .
COc1cc2c(cc1NC(=O)COC(=O)CNC(=O)c1ccccc1)oc1ccccc12 | . | . | . | . | . | 24.2
CC1=Nc2nc(N3CCCCCC3)c(C#N)c3c4c(nc(c23)N1)N(c1ccc2ccccc2c1)C(=O)C4 | . | 55 | . | . | . | .
COc1ccc(Cc2nnc(NC(=O)CSc3ccccc3)s2)cc1OC | . | . | . | . | . | .
O=C(CNC(=O)C12CC3CC(CC(C3)C1)C2)OCc1ccc(F)cc1Cl | . | . | . | / | . | /
O=C(N/N=C/c1ccccc1C(=O)O)c1ccc(COc2cccc3cccnc23)cc1 | . | . | + | . | . | .
Cc1ccc(N2C(=O)[C@@H]3[C@H](C2=O)C2CCCN2[C@@H]3C(=O)c2ccccc2)cc1 (stereo not given in full) | . | . | . | 57.6 | . | .
COc1ccc(S(=O)(=O)Nc2ccccc2C(=O)Nc2nc(-c3ccc(F)cc3)cs2)cc1OC | . | . | . | . | . | .
COC(=O)C1CC2=C(CCCC2=O)N(c2ccccc2)C1=O (stereo not given) | / | . | . | / | / | /
Brc1cc(Br)c2ncnc(N3CCCCC3)c2c1 | . | . | . | 60.7 | . | .
Cc1ccc(NC(=O)CCNC(=O)c2ccc(Br)cc2)cc1S(=O)(=O)N1CCCCCC1 | . | . | . | . | . | .
COc1ccccc1N1CCN(C(=O)c2cc3c(s2)CCC3)CC1 | . | . | . | 74 | . | .
COc1cc(/C=C/C(C)=NNc2ccccc2)ccc1O | / | . | . | / | / | /
Cc1c(N(C)S(=O)(=O)c2ccc(Cl)c(C(=O)NCC(C)(C)N3CCOCC3)c2)c(=O)n(-c2ccccc2)n1C | / | . | . | / | / | /
COc1cc(-c2cc(-c3ccc(N)cc3)[nH]c(=O)c2C#N)cc(OC)c1OC | . | . | + | . | . | .
COc1cccc(Cn2nnc(C(=O)Nc3ccc(C)cc3)c2N)c1 | . | . | . | . | . | .
O=[N+]([O-])c1ccc(S(=O)(=O)N2CCN(c3ccnc4cc(Cl)ccc34)CC2)cc1 | . | . | . | . | 17.3 | .
COC(=O)/C=c1/s/c(=C(\C#N)C(=O)NCc2ccco2)n(-c2ccc(C)cc2)c1=O | . | . | ? | 56.9 | . | .
COc1ccc(NC(=O)COc2cc(C)cc(C)c2)cc1S(=O)(=O)N1CCCCC1 | . | . | . | . | . | .
C[C@H]1CN(c2ccccc2)C(=O)[C@@H]1CC(=O)Nc1ccccc1 | / | . | . | / | / | /
Cc1ccc2nc(C)cc(C(=O)N/N=C/c3ccncc3)c2c1 | . | . | . | . | . | .
